From ChEMBL document CHEMBL4513216, “Probing the Open Global Health Chemical Diversity Library for Multistage-Active Starting Points for Next-Generation Antimalarials” (ACS Infect Dis, 2020)

Experiment: Toxicity liver stage against HepG2, at 10uM
Assay type: cell-based
Design: test concentration 10 uM, cell line HepG2-A16-CD81EGFP
Details: human, HepG2-A16-CD81EGFP cells; read-out: INHIBITION
In short: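 Uninfected HepG2-A16-CD81EGFP cells, 3 × 10^3 per well, 1536-well, plated on prespotted compound at 10 μM final, parasite-free screening media added to match infected plates; puromycin 10 μM positive, DMSO 0.5% negative; run in parallel with 48 h PbLuc assay at 37 °C, 5% CO2; viability by CellTiter-Glo luminescence, normalized to controls.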

Row | SMILES | cytotoxicity at 10 µM [%]
1 | N#Cc1c(Cl)nsc1NCCN1CCOCC1 | 9.64
2 | Cc1nnc(NCc2cccc(OCc3ccccn3)c2)c(C#N)c1C | 5.93
3 | Cn1cncc1-c1nnc([C@H]2CCN(Cc3cccnc3)C2)o1 | -4.39
4 | CSc1ccc(CCNC(=O)Cc2c(C)n[nH]c2C)cc1 | 1.02
5 | O=C(Cn1cccn1)N1CCC(Oc2ccc(C(F)(F)F)cn2)CC1 | 8.77
6 | CNCc1cnc(Nc2ccccc2)nc1 | 1.38
7 | NC(=O)c1ccc(NC(=O)Cn2cc(I)cn2)cc1 | 8.49
8 | COc1cccc(C2SCC(=O)Nc3n[nH]cc32)c1OC(C)C (stereo unspecified) | 5.09
9 | Cc1cc(O)c(OCC(=O)Nc2nc3c(s2)CCCC3)cn1 | 12.8
10 | O=C(Cn1ccc2ccc(Cl)cc21)/N=c1\[nH]nc(C2CCCO2)s1 (stereo unspecified) | 10.8
11 | Cc1oc(-c2nc(C#N)c(NC(C)(C)C)o2)cc1S(=O)(=O)N1CCCC1 | -0.699
12 | COc1ccc(CNC(=O)c2nn(C)c3c2CS(=O)(=O)CC3)cc1 | 8.52
13 | CCn1ccc(C(=O)Nc2ccc3c(c2)C(C)(C)C(=O)N3C)n1 | 12.2
14 | Cc1ccc2nc(C)cc(NCCNS(=O)(=O)c3cccnc3)c2c1 | 13.5
15 | Cc1cc(N2CCC(Cc3cccnc3)CC2)ncn1 | 1.96
16 | Fc1cccc(OC2CCN(Cc3ncc[nH]3)CC2)c1 | -31.2
17 | COCCNC(=O)C1(Cc2ccccc2-c2ccncc2)CCOCC1 | -26.3
18 | CC(=O)N1CCCC(c2ccc(C(N)=O)cn2)C1 (stereo unspecified) | 5.07
19 | O=C(NC1CCCc2nc(N3CCCCC3)ncc21)C1CCCC1 (stereo unspecified) | -2.05
20 | O=C(c1cccs1)N1CCCC(c2cc(C(F)F)n3ncnc3n2)C1 (stereo unspecified) | -23.4
21 | O=C(C1CCCCC1)N1CCC(n2nc(-c3ccco3)ccc2=O)CC1 | -16.6
22 | Cc1cncc(C2CCCN(C(=O)c3cnco3)C2)n1 (stereo unspecified) | -6.94
23 | COCC(=O)N1CCCC1c1nccnc1Nc1nc(C)cs1 (stereo unspecified) | -3.36

Row | SMILES | cytotoxicity at 10 µM [%]
24 | Cc1cncc(C2CCCN(CC3CCC3)C2)n1 (stereo unspecified) | -7.41
25 | COc1cccc(Cn2[nH]c(C)c3c(NC(=O)C(C)OC)nnc2-3)c1 (stereo unspecified) | -2.03
26 | Cc1cnc(NS(=O)(=O)c2cccc(C#N)c2)s1 | 15
27 | CC(=O)C(Cc1ccccc1)NC(=O)CSc1nncn1C (stereo unspecified) | 3.16
28 | COc1cccc(CC(C)NC(=O)c2ccc(CNC(C)=O)cc2)c1 (stereo unspecified) | 7.21
29 | COc1cccc(CC(C)NC(=O)NCc2ccn(C)c2)c1 (stereo unspecified) | 0.166
30 | CCCN(C(=O)CN1CCN(CCO)CC1)C1=CCCCC1 | 6.45
31 | COc1c(C2CCCN2c2ncnc3sccc23)c(C)nn1C (stereo unspecified) | 21.5
32 | O=C(NCC1CCOC1)c1cc(-c2cccc(Cl)c2)[nH]n1 (stereo unspecified) | -1.74
33 | Cc1ccn(C)c(=O)c1NC(=O)N(C)Cc1cccc(OC(C)C)c1 | 2.29
34 | COCc1nc2cc3c(cc2c(=O)o1)OCCCO3 | 1.19
35 | COCCNC(=O)CCNC(=O)c1ccc(N2CCC(C)=N2)cc1 | 2.07
36 | CNS(=O)(=O)CC(=O)N1CCCc2cc(C(C)C)ccc21 | 11.8
37 | CN(C1CCN(C(=O)NCCc2ccc(F)cc2F)CC1)S(C)(=O)=O | 12.3
38 | CCNC(=O)NCCc1csc(N2CCCC2)n1 | -4.63
39 | CCN(C)C(=O)CCC(=O)c1cccs1 | 3.9
40 | CCn1cnnc1C1CCN(C(=O)c2cccc(N(C)C)c2)CC1 | 1.54
41 | Cc1n[nH]c(C)c1C1CCCN1C(=O)Cc1cccc(F)c1 (stereo unspecified) | 4.8
42 | Cn1cc(S(=O)(=O)N2CCCC2Cn2ccnc2)cc1C(N)=O (stereo unspecified) | 2.8
43 | CS(=O)(=O)c1nccn1Cc1ccncc1 | 14.5
44 | Cc1ccc(CNc2ccccc2SCCC(N)=O)s1 | 10.6
45 | CC(C)n1cnnc1C1CCCN(S(=O)(=O)CCCF)C1 (stereo unspecified) | 7.39
46 | CC(C)OCc1noc(C2CCOC2)n1 (stereo unspecified) | 1.19

Row | SMILES | cytotoxicity at 10 µM [%]
47 | Cc1oc(-c2ccsc2)nc1CNC(C)Cn1cccn1 (stereo unspecified) | -9.81
48 | COCC(=O)N1CCN(C(C)c2ncc(-c3ccccc3)o2)CC1 (stereo unspecified) | 5.66
49 | CC(=O)Nc1cccc(Cn2nc(C)nc2C)c1 | -3.19
50 | CC(NC(=O)Cn1cccnc1=O)c1ccc(OC(F)(F)F)cc1 (stereo unspecified) | 1.66
51 | Cc1ccc(C(=O)NCCNC(=O)N(C)C(C)c2ccccn2)cc1 (stereo unspecified) | 7.97
52 | CC(C)(C)OC(=O)CNC(=O)CCc1nnc(-c2ccsc2)o1 | -10.2
53 | COc1cccc(CN(C)C(=O)CCC(=O)c2ccc(Cl)cc2)c1OC | -1.1
54 | c1cc2nc(C3CCNCC3)nn2cc1NC1CCC1 | -98.8
55 | O=C(NCc1ccccc1)N1CCc2ncnc(NC3CC3)c2CC1 | -100
56 | O=C1NCCO[C@H]2CN(C(=O)CC3Cc4ccccc4C3)CC[C@@H]12 | -106
57 | O=C(CO)N1C[C@H]2CN(Cc3cccc(F)c3)C(=O)[C@H]2C1 | -82.3
58 | Cn1cnc2c1C(COCC1CCOCC1)CN(C(=O)c1ccoc1)C2 (stereo unspecified) | -7.8
59 | O=c1[nH][nH]cc1-c1ccnc(NCCCN2CCOCC2)n1 | 3.27
60 | CC[C@H](C)Nc1nccc(-c2cnc3sc(C)cn3c2=O)n1 | -6.02
61 | Cc1ncnc(NC(CC(C)(C)C)c2cccnc2)c1C (stereo unspecified) | 1.65
62 | Cc1nc(C(=O)N2CCN(S(C)(=O)=O)[C@@H]3CS(=O)(=O)C[C@@H]32)cs1 | -9.19
63 | O=C1CCC2(CCN(Cc3ccoc3)CC2)N1OCc1ccccc1F | 2.37
64 | O=C1N(Cc2cccc(F)c2F)CCCC1(O)CNCc1ccccc1 (stereo unspecified) | -9.45
65 | CC(C)(O)CCc1cccc(C(=O)N2CCC[C@H]2C(N)=O)c1 | 10.4
66 | O=C(NCCc1noc(C2CCCO2)n1)c1cn2ccsc2n1 (stereo unspecified) | -4.4
67 | COc1ccc(OC)c(-n2cnnc2CCN)c1 | 9.83
68 | CCCN1CCN(Cc2cccc(OC(C)C)c2)[C@H]2CS(=O)(=O)C[C@H]21 | 4.77
69 | CC(C)c1cc(C(=O)N2CCCC(Cn3cc(CO)nn3)C2)on1 (stereo unspecified) | -6.27

Row | SMILES | cytotoxicity at 10 µM [%]
70 | O=C1NC(C(=O)NCc2cccnc2Oc2ccc(F)c(F)c2)CO1 (stereo unspecified) | -0.115
71 | Cc1ncccc1OC1(C(=O)NCc2noc(C(C)C)n2)CCNCC1 | 5.68
72 | Cc1cc(C(=O)NCC2CCS(=O)(=O)C2)ccc1NC(=O)c1ccco1 (stereo unspecified) | 19
73 | OCc1csc(N2CCCC(COc3cccc(F)c3)C2)n1 (stereo unspecified) | -0.176
74 | Cc1cccc(CN2CCCC3(CCN(C4CCSCC4)C3)C2=O)c1 (stereo unspecified) | 2.55
75 | CN(Cc1ccccc1)C1(C(=O)NC(C)(C)CO)Cc2ccccc2C1 | 0.603
76 | CCNc1c(NC(=O)NC(C)C)c(=O)oc2ccccc12 | 1.1
77 | CC(=O)Nc1ncc(S(=O)(=O)N2CCCC(C)C2)s1 (stereo unspecified) | 2.28
78 | CCN(c1ccc(C(=O)N2CCCCC2)cc1)S(=O)(=O)CC | 1.85
79 | CCOCCN1C[C@H](c2cccc(OC)c2)[C@@H](N)C1 | -0.786
80 | CC(C)c1csc(C(=O)N2CCCC(Cn3cc(CO)nn3)C2)n1 (stereo unspecified) | 6.29
81 | Cc1cc(-c2cnn(CCNC(=O)C3CCCO3)c2C2CC2)on1 (stereo unspecified) | -4.07
82 | CN(C)Cc1ccnc(C2CCCN2Cc2ccncc2)n1 (stereo unspecified) | 1.36
83 | Cc1cnn(C2CCCN(C(=O)c3ccc4c(c3)CCC4)C2)c1 (stereo unspecified) | -4.81
84 | Cc1nc(C)n(CC2CCCN2Cc2cccc3c2OCCO3)n1 (stereo unspecified) | -3.33
85 | c1cnc(-c2nc(CN3CCCN(Cc4cccs4)CC3)cs2)nc1 | -7.66
86 | CCOc1cc(C)nc(N2CCN(C(=O)c3cc[nH]n3)CC2)n1 | -8.21
87 | CC1CN(C(=O)c2cccc(OCc3cscn3)c2)CCO1 (stereo unspecified) | -9.86
88 | Cc1cc(C)c(CNC(=O)Cc2ccc3c(c2)CCCC3)c(=O)[nH]1 | -7.39
89 | Cn1ncc2c(=O)[nH]c(CN3CCc4ccccc4C3)nc21 | -2.72
90 | CNS(=O)(=O)CCCN1CCCC1c1noc(C)n1 (stereo unspecified) | -4.38
91 | COC(=O)CC(NC(=O)c1ccccc1OC)c1cccs1 (stereo unspecified) | 0.35
92 | Cc1nc(C2CCCN(C(=O)c3cccc4c3OCO4)C2)sc1C (stereo unspecified) | -8.72

Row | SMILES | cytotoxicity at 10 µM [%]
93 | CCN(Cc1ccccc1Cl)Cn1nc(C)c2c(C)onc2c1=O | -2.34
94 | CNS(=O)(=O)Cc1ccc(CNC(=O)c2ccc(C)[nH]c2=O)cc1 | -3.3
95 | COc1ccc(CNC2CCCN(Cc3noc(C)n3)C2)cc1F (stereo unspecified) | -12.5
96 | Cc1nc(C)n(CC2CCCN2Cc2nc(C3CC3)no2)n1 (stereo unspecified) | -12.5
97 | CN(C)c1cc2c(nn1)CCN(C(=O)C1Cc3ccccc3S1)C2 (stereo unspecified) | -9.52
98 | CCS(=O)(=O)N(C)C(=O)c1cc(C)n(-c2cccc(OC)c2)c1C | -2.35
99 | Cc1cc(CN2CCN(CC(O)C(C)(C)C)CC2)no1 (stereo unspecified) | -14.8
100 | Cc1nc(CN2CCCC(NCCOCC(F)(F)F)C2)no1 (stereo unspecified) | -11.1
101 | CCc1n[nH]c(C2CN(C(=O)c3csnn3)CCO2)n1 (stereo unspecified) | -2.5
102 | O=C(NCc1cccnc1)NC1CCC2(CCC(=O)N2CC2CC2)CC1 (stereo unspecified) | -114
103 | CN(Cc1ccco1)Cc1cncc2c1CCN(S(C)(=O)=O)C2 | 2.11
104 | c1cnc(NCc2nnn3c2CN(Cc2ccsc2)CCC3)nc1 | 10.8
105 | Cn1ccnc1CN1CCN2C[C@H](Oc3ccccc3)C[C@H]2C1 | 7.14
106 | CCCS(=O)(=O)N1C[C@H](N(C)Cc2ccco2)[C@@H]2OCCC[C@@H]21 | -78.4
107 | O=C(NCc1ccccn1)[C@@H]1CC[C@@H]2[C@@H](CCN2c2ncc(F)cn2)O1 | -74.8
108 | O=c1cccnn1CC1CN(Cc2ccsc2)Cc2nccn2C1 (stereo unspecified) | 1.31
109 | Cc1ccc(C(=O)N2CCC3(CC2)CC(N2CCCC2)C3)cc1 | -0.77
110 | CN1CCN(Cc2cccnc2)C(=O)C12CCN(C1CCOC1)CC2 (stereo unspecified) | -111
111 | Cc1nc[nH]c1CN1C[C@H]2CC[C@@H](C1)N(C(=O)CCc1cnn(C)c1)C2 | -14.1
